Data published in ChEMBL document CHEMBL2321737, “Selective inhibition of glycosyltransferases by bivalent imidazolium salts” (Bioorg Med Chem, 2013).
Values joined by “and” are separate entries in the source; they are usually repeats but may differ in a detail not shown here. Equal entries are not always repeated. Active and inactive are the calls of the source. The rule behind the calls is not given here.

Experiments:
[1] = target: T1, Beta-1,4-galactosyltransferase 1 (Homo sapiens) (UniProt P15291); test: Inhibition of human recombinant soluble His-tagged beta4-GalT1 expressed in Escherichia coli BL21 using GlcNAcbeta-Bn as substrate at 0.5 mM after 1 hr relative to control
T1 sequence (whole entry): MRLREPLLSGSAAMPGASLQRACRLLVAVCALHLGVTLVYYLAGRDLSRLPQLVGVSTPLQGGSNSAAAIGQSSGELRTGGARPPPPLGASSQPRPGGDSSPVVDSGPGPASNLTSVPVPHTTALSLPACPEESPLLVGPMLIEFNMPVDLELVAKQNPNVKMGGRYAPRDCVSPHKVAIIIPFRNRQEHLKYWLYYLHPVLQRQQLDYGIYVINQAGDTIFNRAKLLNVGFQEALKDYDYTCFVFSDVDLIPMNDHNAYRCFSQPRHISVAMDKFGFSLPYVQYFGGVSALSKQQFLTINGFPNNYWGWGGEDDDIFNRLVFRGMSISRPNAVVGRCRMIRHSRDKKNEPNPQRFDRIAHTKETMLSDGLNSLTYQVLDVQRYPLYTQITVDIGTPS
How it was run: (§1)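 Single point at 0.5 mM bis-imidazolium salt, 10% ethanol. Acceptor 0.5 mM GlcNAcβ-Bn, donor 0.5 mM UDP-Gal. […] Enzyme: 0.34 µg His-tagged human β4-GalT1 from BL21, or bovine milk β4-GalT1. Mean ± SD of replicates.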

[2] = target: T2, Beta-1,3-galactosyltransferase 5 (Homo sapiens) (UniProt Q9Y2C3); test: Inhibition of human recombinant soluble His-tagged beta3-GalT5 expressed in insect cells using GlcNAcbeta-Bn as substrate at 0.5 mM after 1 hr relative to control
T2 sequence (whole entry): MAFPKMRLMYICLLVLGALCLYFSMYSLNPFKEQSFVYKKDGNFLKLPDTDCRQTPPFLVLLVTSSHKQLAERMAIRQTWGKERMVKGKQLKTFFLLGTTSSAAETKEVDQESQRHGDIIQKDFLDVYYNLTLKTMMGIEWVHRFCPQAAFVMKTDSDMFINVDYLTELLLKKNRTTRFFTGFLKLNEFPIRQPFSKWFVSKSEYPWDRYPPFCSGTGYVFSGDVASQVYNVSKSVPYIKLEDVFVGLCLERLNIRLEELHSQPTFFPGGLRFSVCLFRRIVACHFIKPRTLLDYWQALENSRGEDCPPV
How it was run: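 Soluble His-tagged human β3-GalT5 expressed in insect cells and purified, 0.37 µg. Acceptor 0.5 mM GlcNAcβ-Bn, donor 0.5 mM UDP-Gal, inhibitor 0.5 mM bis-imidazolium salt in 10% ethanol. 1 h at 37 °C. Product isolated on AG1-X8 resin and counted by scintillation. % inhibition versus no-inhibitor control; blanks lacked acceptor. Mean ± SD of replicates.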

[3] = target: Beta-1,3-galactosyltransferase 5 (Homo sapiens) (UniProt Q9Y2C3); test: Inhibition of human recombinant soluble His-tagged beta3-GalT5 expressed in insect cells using GlcNAcbeta-Bn as substrate at 0.5 mM after 1 hr in presence of phosphatidylcholine
Homo sapiens [4] = species: Homo sapiens; test: Inhibition of human C2GnT2 using GlcNAcbeta3GalNAcalpha-pnp as substrate at 0.5 mM after 1 hr in presence of phosphatidylcholine
Bos taurus = species: Bos taurus; test: Inhibition of bovine polypeptide GalNAcT1 using AQPTPPP as substrate at 0.5 mM after 1 hr relative to control
Homo sapiens [5] = species: Homo sapiens; test: Inhibition of human C2GnT2 using Galbeta3GalNAcalpha-Bn as substrate at 0.5 mM after 1 hr in presence of phosphatidylcholine
[6] = Inhibition of human GNT1 using Man3-octyl as substrate at 0.5 mM after 1 hr in presence of phosphatidylcholine
[7] = target: T3, Acetylgalactosaminyl-O-glycosyl-glycoprotein beta-1,3-N-acetylglucosaminyltransferase (Homo sapiens) (UniProt Q6ZMB0); test: Inhibition of human B3GnT6 using GalNAcalpha-Bn as substrate at 0.5 mM after 1 hr in presence of phosphatidylcholine
T3 sequence (whole entry): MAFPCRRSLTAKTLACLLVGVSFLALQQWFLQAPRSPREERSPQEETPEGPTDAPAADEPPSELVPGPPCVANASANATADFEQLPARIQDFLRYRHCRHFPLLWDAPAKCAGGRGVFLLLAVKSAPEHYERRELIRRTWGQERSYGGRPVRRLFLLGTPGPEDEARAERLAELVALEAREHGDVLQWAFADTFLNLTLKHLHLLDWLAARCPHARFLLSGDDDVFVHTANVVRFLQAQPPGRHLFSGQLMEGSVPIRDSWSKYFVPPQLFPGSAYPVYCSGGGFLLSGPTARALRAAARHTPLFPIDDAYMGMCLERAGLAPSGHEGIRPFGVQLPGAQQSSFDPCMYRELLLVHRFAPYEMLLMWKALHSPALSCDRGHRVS

[8] = target: Glycoprotein-N-acetylgalactosamine 3-beta-galactosyltransferase 1 (Homo sapiens) (UniProt Q9NS00); test: Inhibition of human C1GalT Gal-transferase using GalNAcalpha-Bn as substrate at 0.5 mM after 1 hr in presence of phosphatidylcholine
[9] = target: T4, Beta-1,4-galactosyltransferase 1 (Bos taurus) (UniProt P08037); test: Inhibition of bovine milk beta4-GalT1 using GlcNAcbeta-Bn as substrate at 0.5 mM after 1 hr relative to control; how it was run: as §1
T4 sequence (whole entry): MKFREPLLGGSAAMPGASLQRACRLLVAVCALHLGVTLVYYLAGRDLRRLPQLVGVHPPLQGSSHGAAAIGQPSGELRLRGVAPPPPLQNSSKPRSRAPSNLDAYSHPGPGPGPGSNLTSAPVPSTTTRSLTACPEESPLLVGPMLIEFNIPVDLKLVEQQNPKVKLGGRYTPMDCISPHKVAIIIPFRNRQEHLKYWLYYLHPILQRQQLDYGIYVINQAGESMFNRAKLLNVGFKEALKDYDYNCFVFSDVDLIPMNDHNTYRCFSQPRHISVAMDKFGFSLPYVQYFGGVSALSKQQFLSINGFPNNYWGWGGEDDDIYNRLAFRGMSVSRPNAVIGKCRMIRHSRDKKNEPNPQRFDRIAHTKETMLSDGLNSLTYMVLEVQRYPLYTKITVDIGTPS

[10] = target: T5, Alpha-1,6-mannosyl-glycoprotein 2-beta-N-acetylglucosaminyltransferase (Homo sapiens) (UniProt Q10469); test: Inhibition of human GNT2 […] using GnMan3-octyl as substrate at 0.5 mM after 1 hr in presence of phosphatidylcholine
T5 sequence (whole entry): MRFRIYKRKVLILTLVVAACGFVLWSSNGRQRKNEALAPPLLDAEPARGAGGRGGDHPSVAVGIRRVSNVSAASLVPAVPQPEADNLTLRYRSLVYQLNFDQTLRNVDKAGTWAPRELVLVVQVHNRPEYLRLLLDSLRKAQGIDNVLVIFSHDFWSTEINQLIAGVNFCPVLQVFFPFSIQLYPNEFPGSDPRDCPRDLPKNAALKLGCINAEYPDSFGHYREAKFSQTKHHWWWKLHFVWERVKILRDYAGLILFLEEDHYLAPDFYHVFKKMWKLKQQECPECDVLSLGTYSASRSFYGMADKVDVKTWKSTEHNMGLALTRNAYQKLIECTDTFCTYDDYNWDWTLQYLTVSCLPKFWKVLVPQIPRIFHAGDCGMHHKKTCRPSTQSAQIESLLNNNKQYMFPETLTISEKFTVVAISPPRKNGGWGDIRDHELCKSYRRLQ

[11] = target: T6, Beta-1,3-galactosyl-O-glycosyl-glycoprotein beta-1,6-N-acetylglucosaminyltransferase (Homo sapiens) (UniProt Q02742); test: Inhibition of human C2GnT1 using Galbeta3GalNAcalpha-Bn as substrate at 0.5 mM after 1 hr in presence of phosphatidylcholine
T6 sequence (whole entry): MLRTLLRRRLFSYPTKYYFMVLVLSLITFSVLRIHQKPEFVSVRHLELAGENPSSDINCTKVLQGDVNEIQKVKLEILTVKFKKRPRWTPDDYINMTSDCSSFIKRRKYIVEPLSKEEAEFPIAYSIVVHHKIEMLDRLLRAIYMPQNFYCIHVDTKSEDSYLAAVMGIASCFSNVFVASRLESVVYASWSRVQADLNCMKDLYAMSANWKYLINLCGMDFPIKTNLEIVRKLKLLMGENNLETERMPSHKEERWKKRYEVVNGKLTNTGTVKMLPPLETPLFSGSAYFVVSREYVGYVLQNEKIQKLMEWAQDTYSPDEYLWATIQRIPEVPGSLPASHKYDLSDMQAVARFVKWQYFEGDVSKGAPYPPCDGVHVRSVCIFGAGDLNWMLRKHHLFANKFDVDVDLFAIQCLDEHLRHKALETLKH

[12] = target: Beta-1,3-galactosyltransferase 5 (Homo sapiens) (UniProt Q9Y2C3); test: Inhibition of human recombinant soluble His-tagged beta3-GalT5 expressed in insect cells using GlcNAcbeta-Bn as substrate at 0.5 mM after 1 hr in presence of triton X-100
[13] = target: Beta-1,3-galactosyltransferase 5 (Homo sapiens) (UniProt Q9Y2C3); test: Inhibition of human recombinant soluble His-tagged beta3-GalT5 expressed in insect cells using GlcNAcbeta-Bn as substrate after 1 hr
[14] = target: T7, Beta-1,4-galactosyltransferase 1 (Bos taurus, UniProt P08037); test: Inhibition of bovine milk beta4-GalT1 using GlcNAcbeta-Bn as substrate after 1 hr relative to control
T7 sequence (P08037 whole entry): T4 sequence (whole entry)
How it was run: (§2)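 Dose-response series of bis-imidazolium salt in 10% ethanol, 0.5 mM GlcNAcβ-Bn acceptor, 0.5 mM UDP-Gal donor. 1 h at 37 °C. Product isolated on AG1-X8 anion-exchange resin (chloride form) with water elution, then scintillation counting. Controls lacked acceptor or inhibitor. IC50 fitted from inhibition curves. Enzyme source: bovine milk β4-GalT1 or bacterially expressed, purified human β4-GalT1.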

[15] = target: T8, Beta-1,4-galactosyltransferase 1 (Homo sapiens, UniProt P15291); test: Inhibition of human recombinant soluble His-tagged beta4-GalT1 expressed in Escherichia coli BL21 using GlcNAcbeta-Bn as substrate after 1 hr relative to control; how it was run: as §2
T8 sequence (P15291 whole entry): T1 sequence (whole entry)

Chain of Glycoprotein-N-acetylgalactosamine 3-beta-galactosyltransferase 1 (Homo sapiens) (Q9NS00 whole entry): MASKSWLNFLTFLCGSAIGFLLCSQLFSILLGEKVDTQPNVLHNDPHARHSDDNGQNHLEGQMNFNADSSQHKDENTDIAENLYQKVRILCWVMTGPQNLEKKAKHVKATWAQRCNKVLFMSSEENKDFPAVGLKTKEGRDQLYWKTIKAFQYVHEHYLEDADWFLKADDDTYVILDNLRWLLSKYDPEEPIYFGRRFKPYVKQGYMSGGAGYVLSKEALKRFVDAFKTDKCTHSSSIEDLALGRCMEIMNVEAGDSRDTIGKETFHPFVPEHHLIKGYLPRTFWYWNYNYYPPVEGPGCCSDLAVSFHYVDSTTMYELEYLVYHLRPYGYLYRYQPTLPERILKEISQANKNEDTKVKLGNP

| Compound | inhibition [1] | inhibition [2] | further results |
| --- | --- | --- | --- |
| C[n+]1ccn(CCCCCCCCCCCCCCCn2cc[n+](C)c2)c1 | < 1% | < 1% |  |
| C[n+]1ccn(CCCCCCCCCCCCCCCCCCCCn2cc[n+](C)c2)c1 [listing 1 of 3 here] | 40.7% and 54% | 79.2% and 84% | inhibition [3]: inactive; inhibition (Homo sapiens [4]): < 1%; inhibition (Bos taurus): 96.8% and 91%; inhibition (Homo sapiens [5]): < 1%; inhibition [6]: < 1%; inhibition [7]: 80% and 94.4%; inhibition [8]: < 1%; inhibition [9]: 40.7% and 54%; inhibition [10]: < 1%; inhibition [11]: 100%; inhibition [12]: inactive |
| C[n+]1ccn(CCCCCCCCCCCCCCCCCCn2cc[n+](C)c2)c1 | < 1% | < 5% |  |
| C[n+]1ccn(CCCCCCCCCCn2cc[n+](C)c2)c1 | < 1% | < 1% |  |
| c1cn(CCCCCCCCCCCCCCCCCCCCn2ccnc2)cn1 | < 1% | < 1% |  |
| c1cn(CCCCCCCCCCCCCCCn2ccnc2)cn1 | < 1% | < 1% |  |
| C[n+]1ccn(CCCCCCCCCCCCCCCCn2cc[n+](C)c2)c1 | < 1% | < 1% |  |
| C[n+]1ccn(CCCCCCCCCCCCn2cc[n+](C)c2)c1 | < 1% | < 1% |  |
| c1cn(CCCCCCCCCCCCCCn2ccnc2)cn1 | < 1% | < 1% |  |
| C[n+]1ccn(CCCCCCCCCCCCCCCCCCCCn2cc[n+](C)c2)c1 [listing 2 of 3 here] |  |  | IC50 [13]: 440 µM; IC50 [14]: 730 µM; IC50 [15]: 1960 µM |
| c1cn(CCCCn2ccnc2)cn1 | < 1% | < 1% |  |
| C[n+]1ccn(CCCCCCn2cc[n+](C)c2)c1 | < 1% | < 1% |  |
| C[n+]1ccn(CCCCCCCCn2cc[n+](C)c2)c1 | < 1% | < 1% |  |
| C[n+]1ccn(CCCCCCCCCCCn2cc[n+](C)c2)c1 | < 1% | < 1% |  |
| C[n+]1ccn(CCCCCCCCCCCCCCCCCCCCn2cc[n+](C)c2)c1 [listing 3 of 3 here] |  |  | IC50 [13]: 420 µM |
| c1cn(CCCCCCCCCCCCn2ccnc2)cn1 | < 1% | < 1% |  |
| c1cn(CCCCCCCCCCn2ccnc2)cn1 | < 1% | < 1% |  |
| c1cn(CCCCCCCCCCCCCCCCCCn2ccnc2)cn1 | < 1% | < 1% |  |
| C[n+]1ccn(CCCCCCCCCCCCCn2cc[n+](C)c2)c1 | < 1% | < 1% |  |
| c1cn(CCCCCCCCCCCn2ccnc2)cn1 | < 1% | < 1% |  |
| C[n+]1ccn(CCCCCCCCCCCCCCCCCCCCCCn2cc[n+](C)c2)c1 | 78% | 95% | inhibition (Homo sapiens [4]): < 1%; IC50 [13]: 400 µM; inhibition (Bos taurus): 100%; inhibition (Homo sapiens [5]): < 1%; inhibition [7]: 78%; inhibition [8]: < 1%; inhibition [9]: 78%; inhibition [10]: < 1%; inhibition [11]: 100% |
| c1cn(CCCCCCCCn2ccnc2)cn1 | < 1% | < 1% |  |
| C[n+]1ccn(CCCCn2cc[n+](C)c2)c1 | < 1% | < 1% |  |
| c1cn(CCCCCCn2ccnc2)cn1 | < 1% | < 1% |  |
| c1cn(CCCCCCCCCCCCCCCCn2ccnc2)cn1 | < 1% | < 1% |  |
| C[n+]1ccn(CCCCCCCCCCCCCCn2cc[n+](C)c2)c1 | < 1% | < 1% |  |
| c1cn(CCCCCCCCCCCCCn2ccnc2)cn1 | < 1% | < 1% |  |
